Results taken from ChEMBL document CHEMBL4041535, “Rational design, synthesis and in vitro evaluation of novel exo-methylene butyrolactone salicyloylamide as NF-κB inhibitor” (Bioorg Med Chem Lett, 2017).
Active and inactive are the calls of the source. The calls are words filed in the database; no cut-off is given here.

How the values were obtained:
[1] = system: ES2; assay: Anti-invasive activity against human ES2 cells at 1 to 10 ug/ml after 24 hrs by Diff-Quick staining based matrigel chamber assay; assay type: functional, cell-based
Method in brief: (§1)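 ES-2 ovarian clear cell carcinoma cells exposed to compound 24 h; invasion through Matrigel chamber. Mean ± SD of 4 fields.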

[2] = biological target: Transcription factor p65 (Mus musculus) (UniProt Q04207); assay: Inhibition of kappaB DNA binding to NFkappaB p65 in LPS-stimulated mouse RAW264.7 nuclear extract at 3 to 10 ug/ml after 15 mins by colorimetric method
Transcription factor p65 (Mus musculus), sequence (Q04207 whole entry): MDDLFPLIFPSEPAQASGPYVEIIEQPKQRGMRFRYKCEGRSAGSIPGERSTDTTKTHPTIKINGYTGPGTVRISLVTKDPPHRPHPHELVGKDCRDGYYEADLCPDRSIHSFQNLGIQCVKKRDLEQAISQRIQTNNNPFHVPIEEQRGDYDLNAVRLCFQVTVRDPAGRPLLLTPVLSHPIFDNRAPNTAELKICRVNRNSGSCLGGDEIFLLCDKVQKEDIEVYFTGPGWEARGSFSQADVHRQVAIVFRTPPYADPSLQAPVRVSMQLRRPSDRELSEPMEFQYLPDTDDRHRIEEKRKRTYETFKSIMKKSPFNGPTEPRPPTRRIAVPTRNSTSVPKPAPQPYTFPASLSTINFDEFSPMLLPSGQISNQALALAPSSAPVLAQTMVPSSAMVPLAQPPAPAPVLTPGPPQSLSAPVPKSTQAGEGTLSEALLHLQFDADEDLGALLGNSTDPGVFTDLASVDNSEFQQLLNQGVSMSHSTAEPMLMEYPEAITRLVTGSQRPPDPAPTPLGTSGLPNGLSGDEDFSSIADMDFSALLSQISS
Method in brief: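 RAW264.7 cells stimulated with LPS 2 h to accumulate nuclear NF-κB. Nuclear extract prepared; compound added directly to extract. p65-κB DNA binding read with TransAM NF-κB p65 kit. Mean ± SD of 3 independent experiments.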

[3] = biological target: Transcription factor p65 (Mus musculus) (UniProt Q04207); assay: Inhibition of LPS-induced NFkappaB p65 activation in mouse RAW264.7 cells at 0.3 to 1 ug/ml preincubated for 30 mins followed by LPS addition measured after 2 hrs by kappaB DNA binding based colorimetric method; assay type: cell-based
Method in brief: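 RAW264.7 cells given compound 30 min before LPS, stimulated 2 h. Nuclear extract prepared. p65 binding measured on κB DNA-coated dish with labeled p65 antibody (TransAM kit). Mean ± SD of 3 independent experiments.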

[4] = biological target: Transcription factor p65 (Mus musculus) (UniProt Q04207); assay: Inhibition of LPS-induced NFkappaB p65-mediated iNOS induction in mouse RAW264.7 cells assessed as reduction in NO production at 0.3 to 10 ug/ml preincubated for 30 mins followed by LPS addition measured after 24 hrs by Griess assay; assay type: cell-based
Method in brief: (§2)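 RAW264.7 cells given compound 30 min before LPS, then incubated 24 h. Nitrite in medium measured by Griess assay. Mean ± SD of 3 determinations.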

[5] = biological target: Transcription factor p65 (Homo sapiens) (UniProt Q04206); assay: Inhibition of constitutively activated NFkappaB p65 in human ES2 cells at 3 to 10 ug/ml after 2 hrs by kappaB DNA binding based colorimetric method; assay type: cell-based
Transcription factor p65 (Homo sapiens), sequence (Q04206 whole entry): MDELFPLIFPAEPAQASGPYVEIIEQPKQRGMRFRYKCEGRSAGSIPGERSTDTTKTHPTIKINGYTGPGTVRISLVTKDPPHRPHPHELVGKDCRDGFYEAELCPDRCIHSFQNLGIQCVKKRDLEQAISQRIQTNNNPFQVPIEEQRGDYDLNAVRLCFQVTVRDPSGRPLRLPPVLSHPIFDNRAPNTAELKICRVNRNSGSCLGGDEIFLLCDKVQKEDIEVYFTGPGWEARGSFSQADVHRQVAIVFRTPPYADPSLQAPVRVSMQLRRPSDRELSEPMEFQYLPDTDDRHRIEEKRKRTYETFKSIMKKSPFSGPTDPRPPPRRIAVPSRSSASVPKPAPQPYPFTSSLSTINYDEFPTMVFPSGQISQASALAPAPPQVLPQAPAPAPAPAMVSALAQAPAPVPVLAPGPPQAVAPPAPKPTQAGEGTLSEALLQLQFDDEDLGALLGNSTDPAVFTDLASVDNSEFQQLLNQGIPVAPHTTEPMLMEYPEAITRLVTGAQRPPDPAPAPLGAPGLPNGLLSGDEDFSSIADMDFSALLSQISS
Method in brief: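 ES-2 cells exposed to compound 2 h. Nuclear extract prepared. p65 binding to κB DNA-coated dish detected with labeled p65 antibody.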

[6] = Chemical stability in PBS at 100 ug/ml up to 12 hrs at 37 degC by HPLC analysis; assay type: physicochemical; settings: buffer
Method in brief: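 Compound dissolved in PBS at 100 µg/ml, held at 37 °C for 0, 30 min, 1, 2, 6, 12 h. Extracted into ethyl acetate, dried, then quantified by HPLC. Column: ODS at 40 °C. Mobile phase: acetonitrile/0.1% ammonium acetate (22:78), 0.3 mL/min. UV detection at 254 nm. Mean ± SD of 3 determinations.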

[7] = system: RAW264.7; assay: Cytotoxicity against mouse RAW264.7 cells assessed as reduction in cell viability up to 1 ug/ml after 24 hrs by MTT assay; assay type: cell-based; settings: raw264.7, 24 h
Method in brief: (§3)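 Cells treated with compound 24 h; viability by MTT. Mean ± SD of 3 determinations.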

[8] = Cytotoxicity against human ES2 cells assessed as reduction in cell viability up to 30 ug/ml after 24 hrs by MTT assay; assay type: cell-based; settings: es2, 24 h; method in brief: as §3
[9] = biological target: Transcription factor p65 (Mus musculus) (UniProt Q04207); assay: Inhibition of LPS-induced NFkappaB p65-mediated IL-6 secretion in mouse RAW264.7 cells at 0.1 to 1 ug/ml preincubated for 30 mins followed by LPS addition measured after 24 hrs by ELISA; assay type: cell-based
Method in brief: (§4)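 RAW264.7 cells given compound 30 min before LPS, then incubated 24 h. IL-6, IL-1β, TNF-α in medium quantified by ELISA. Mean ± SD of 3 determinations.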

[10] = biological target: Transcription factor p65 (Mus musculus) (UniProt Q04207); assay: Inhibition of LPS-induced NFkappaB p65-mediated TNF-alpha secretion in mouse RAW264.7 cells at 0.1 to 1 ug/ml preincubated for 30 mins followed by LPS addition measured after 24 hrs by ELISA; assay type: cell-based; method in brief: as §4
[11] = biological target: Transcription factor p65 (Mus musculus) (UniProt Q04207); assay: Inhibition of LPS-induced NFkappaB p65-mediated iNOS induction in mouse RAW264.7 cells assessed as reduction in NO production preincubated for 30 mins followed by LPS addition measured after 24 hrs by Griess assay; assay type: cell-based; method in brief: as §2
[12] = biological target: Transcription factor p65 (Mus musculus) (UniProt Q04207); assay: Inhibition of LPS-induced NFkappaB p65-mediated iNOS induction in mouse RAW264.7 cells assessed as reduction in NO production at 1 ug/ml using 12 hrs PBS incubated compound preincubated for 30 mins with cells followed by LPS addition measured after 24 hrs by Griess assay; assay type: cell-based
Method in brief: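 Compound pre-incubated in PBS at 100 µg/ml, then added to RAW264.7 cells to give 1 µg/ml. LPS 10 ng/ml added 30 min later, 24 h. NO by Griess assay. Mean ± SD of 3 determinations.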

[13] = biological target: Transcription factor p65 (Mus musculus) (UniProt Q04207); assay: Inhibition of LPS-induced NFkappaB p65-mediated iNOS mRNA expression in mouse RAW264.7 cells at 0.1 to 1 ug/ml preincubated for 30 mins followed by LPS addition measured after 24 hrs by qPCR method; assay type: cell-based
Method in brief: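 RAW264.7 cells incubated with compound plus LPS 24 h; iNOS mRNA detected by semi-quantitative PCR.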

[14] = biological target: Transcription factor p65 (Homo sapiens) (UniProt Q04206); assay: Inhibition of NFkappaB p65 in human ES2 cells assessed as reduction in MMP2 mRNA expression at 0.1 to 1 ug/ml after 24 hrs by qPCR method; assay type: cell-based
Method in brief: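 ES-2 cells incubated with compound 24 h; MMP-2 mRNA detected by semi-quantitative PCR.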

[15] = system: ES2; assay: Anti-invasive activity against human ES2 cells at 0.1 to 0.3 ug/ml after 24 hrs by Diff-Quick staining based matrigel chamber assay; assay type: functional, cell-based; method in brief: as §1
[16] = biological target: Transcription factor p65 (Homo sapiens) (UniProt Q04206); assay: Inhibition of kappaB DNA binding to NFkappaB p65 in human ES2 nuclear extract at 3 to 10 ug/ml after 15 mins by colorimetric method
Method in brief: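 Compound added directly to ES-2 nuclear extract. p65 binding to κB DNA-coated dish detected with labeled p65 antibody. Mean ± SD of 3 independent experiments.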

[17] = biological target: Transcription factor p65 (Mus musculus) (UniProt Q04207); assay: Inhibition of LPS-induced NFkappaB p65-mediated IL-1beta secretion in mouse RAW264.7 cells at 0.1 to 1 ug/ml preincubated for 30 mins followed by LPS addition measured after 24 hrs by ELISA; assay type: cell-based; method in brief: as §4
[18] = biological target: Transcription factor p65 (Homo sapiens) (UniProt Q04206); assay: Inhibition of NFkappaB p65 in human ES2 cells assessed as reduction in MMP2 secretion at 3 to 10 ug/ml after 24 hrs by ELISA; assay type: cell-based
Method in brief: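 ES-2 cells incubated with compound 24 h; secreted MMP-2 in medium by ELISA. Mean ± SD of 3 determinations.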

[19] = system: ES2; assay: Antimigratory activity against human ES2 cells at 1 to 10 ug/ml after 24 hrs by radius 96-well migration assay; assay type: functional, cell-based
Method in brief: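 ES-2 cells treated 24 h; migration read by Radius 96-well cell migration assay. Mean ± SD of 3 determinations.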

| Compound | inhibition [1] | inhibition [2] | inhibition [3] | inhibition [4] | inhibition [5] | Stability [6] | Activity [7] | Activity [8] | inhibition [9] | inhibition [10] | inhibition [11] | inhibition [12] | inhibition [13] | inhibition [14] | inhibition [15] | inhibition [16] | inhibition [17] | inhibition [18] | inhibition [19] |
| --- | --- | --- | --- | --- | --- | --- | --- | --- | --- | --- | --- | --- | --- | --- | --- | --- | --- | --- | --- |
| O=C(NC1=CC(=O)[C@H]2O[C@H]2[C@H]1O)c1ccccc1O [DEHYDROXYMETHYLEPOXYQUINOMICIN] | Active | Active | Active | Active | Active | Unstable | – | – | – | – | – | – | – | – | – | – | – | – | – |
| C=C1C(=O)OC[C@H]1NC(=O)c1ccccc1O | – | Active | Active | – | Active | Stable | Non-Toxic | Non-Toxic | Active | Active | Dose-dependent effect | Active | Active | Active | Active | Active | Active | Active | Active |
